Laboratory results reported in ChEMBL document CHEMBL1142019, “Design and synthesis of novel 9-substituted-7-aryl-3,4,5,6-tetrahydro-2H-pyrido[4,3-b]- and [2,3-b]-1,5-oxazocin-6-ones as NK(1) antagonists” (2005).

Key:
[1] = target: Substance-P receptor (Cavia porcellus) (UniProt P30547); test: Antagonist activity against tachykinin receptor 1 activity in guinea pig ileum in vitro; format: functional, tissue-based
In short: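 Isolated guinea pig ileum preparation; NK1 antagonism expressed as a K_B value.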

Rattus norvegicus = organism: Rattus norvegicus; test: Metabolic stability expressed as the remaining ratio of compound in rat microsomes after incubation in a shaking water bath for 1 hour; format: functional
In short: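 Compound incubated with rat microsomes for 60 min at 37 °C in a shaking water bath. Stability is reported as the remaining ratio, the percentage of parent compound left.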

[2] = Effective bladder capacity increasing effect of compound (0.3 mg/kg i.v.) expressed as the ratio of increase in effective bladder capacity compared to saline treated animals in vivo; format: functional, Cavia porcellus; conditions: in the assay text read “compared with the predrug values” for “compared to saline treated animals”
In short: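 Spinalized guinea pigs given test agent iv at 0.3 mg/kg. Effective bladder capacity was the volume of saline injected into the bladder. The result is the ratio of the increase in effective bladder capacity relative to each animal's predrug value.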

Sequence of Substance-P receptor (Cavia porcellus) (P30547 whole entry): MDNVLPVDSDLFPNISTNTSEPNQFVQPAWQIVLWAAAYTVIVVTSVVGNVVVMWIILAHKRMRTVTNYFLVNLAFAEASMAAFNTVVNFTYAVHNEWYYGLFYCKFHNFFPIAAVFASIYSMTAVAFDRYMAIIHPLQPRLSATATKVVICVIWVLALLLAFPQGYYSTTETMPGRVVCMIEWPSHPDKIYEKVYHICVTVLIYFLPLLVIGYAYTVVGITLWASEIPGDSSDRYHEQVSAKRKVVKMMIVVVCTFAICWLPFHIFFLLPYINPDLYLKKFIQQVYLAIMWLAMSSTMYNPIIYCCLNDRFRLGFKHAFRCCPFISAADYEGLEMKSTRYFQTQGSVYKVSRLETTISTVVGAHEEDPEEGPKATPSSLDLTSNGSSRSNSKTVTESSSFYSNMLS

CN(Cc1cc(C(F)(F)F)cc(C(F)(F)F)c1)C(=O)c1cccnc1-c1ccccc1
Kb [1]: 151 nM | Remaining ratio (Rattus norvegicus): 70%

O=C1c2c(-c3ccccc3)cc(N3CCC(N4CCCCC4)CC3)nc2OCCCN1Cc1cc(C(F)(F)F)cc(C(F)(F)F)c1
Kb [1]: 2.34 nM | Remaining ratio (Rattus norvegicus): 100%

CN(Cc1cc(C(F)(F)F)cc(C(F)(F)F)c1)C(=O)c1ccc(N2CCOCC2)nc1-c1ccccc1
Kb [1]: 129 nM | Remaining ratio (Rattus norvegicus): 100%

CN1CCN(c2cc(-c3ccccc3)c3c(n2)OCCCN(Cc2cc(C(F)(F)F)cc(C(F)(F)F)c2)C3=O)CC1
Kb [1]: 1.16 nM | Remaining ratio (Rattus norvegicus): 100%

Cc1ccc(-c2c3n(c(=O)c4ncccc24)CC[C@@H](C)CN(Cc2cc(C(F)(F)F)cc(C(F)(F)F)c2)C3=O)cc1
Effect [2]: 12%

O=C1c2c(-c3ccccc3)cc(N3CCCCC3)nc2OCCCN1Cc1cc(C(F)(F)F)cc(C(F)(F)F)c1
Kb [1]: 13.2 nM | Remaining ratio (Rattus norvegicus): 70%

COc1cc(N2CCOCC2)nc(-c2ccccc2)c1C(=O)N(C)Cc1cc(C(F)(F)F)cc(C(F)(F)F)c1
Kb [1]: 26.3 nM | Remaining ratio (Rattus norvegicus): 100%

O=C1c2c(ccnc2-c2ccccc2)OCCCN1Cc1cc(C(F)(F)F)cc(C(F)(F)F)c1
Kb [1]: 69.2 nM | Remaining ratio (Rattus norvegicus): 100%

Cc1ccccc1-c1nc(N2CCC(N3CCCC3)CC2)cc2c1C(=O)N(Cc1cc(C(F)(F)F)cc(C(F)(F)F)c1)CCCO2
Remaining ratio (Rattus norvegicus): 100% | Effect [2]: 3.97%

O=C1c2c(-c3ccccc3Cl)cc(N3CCC(N4CCCC4)CC3)nc2OCCCN1Cc1cc(C(F)(F)F)cc(C(F)(F)F)c1
Kb [1]: 0.207 nM | Remaining ratio (Rattus norvegicus): 89%

O=C1c2c(-c3ccccc3)cc(N3CCC(N4CCCC4)CC3)nc2OCCCN1Cc1cc(C(F)(F)F)cc(C(F)(F)F)c1
Kb [1]: 0.224 nM | Remaining ratio (Rattus norvegicus): 86%

O=C1c2c(-c3ccccc3)cc(N3CCCC3)nc2OCCCN1Cc1cc(C(F)(F)F)cc(C(F)(F)F)c1
Kb [1]: 13.8 nM | Remaining ratio (Rattus norvegicus): 71%

FC(F)(F)c1cc(COc2cccnc2-c2ccccc2)cc(C(F)(F)F)c1
Kb [1]: 25.7 nM | Remaining ratio (Rattus norvegicus): 9%

O=C1c2c(cc(N3CCOCC3)nc2-c2ccccc2)OCCCN1Cc1cc(C(F)(F)F)cc(C(F)(F)F)c1
Kb [1]: 2.63 nM | Remaining ratio (Rattus norvegicus): 100%

O=C1c2c(-c3ccccc3)cc(N3CCOCC3)nc2OCCCN1Cc1cc(C(F)(F)F)cc(C(F)(F)F)c1
Kb [1]: 2.57 nM | Remaining ratio (Rattus norvegicus): 100%

Cc1ccccc1-c1cc(N2CCC(N3CCCC3)CC2)nc2c1C(=O)N(Cc1cc(C(F)(F)F)cc(C(F)(F)F)c1)CCCO2
Kb [1]: 0.21 nM | Remaining ratio (Rattus norvegicus): 100% | Effect [2]: 24.2%

O=C1c2c(-c3ccccc3F)cc(N3CCC(N4CCCC4)CC3)nc2OCCCN1Cc1cc(C(F)(F)F)cc(C(F)(F)F)c1
Kb [1]: 0.382 nM | Remaining ratio (Rattus norvegicus): 100%
